Holding throughout (assay type): functional
Test [1] concerns Rattus norvegicus. As to the kind of experiment: Behavioral stimulant activity in rat by sc administration; Slight to moderate CNS stimulation.
The species named for test [2] is Rattus norvegicus. Kind of test: Antinociceptive activity by measuring in flamed paw pressure threshold in rat. A digest of the protocol: (§1)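 ED50 determination: six animals per dose group, each dose tested on two or three separate occasions. Pooled data (total dose groups of 12 or 18 animals) analysed by regression to give ED50. Inflamed-paw pressure test in rats; acetylcholine-induced writhing in mice. Doses for the rat paw test given po.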

Another test is filed under the species Mus musculus. Kind of test: Antinociceptive activity by measuring inhibition of acetylcholine writhing in mouse. A digest of the protocol:
as §1

The subject of test [3] is Rattus norvegicus. Kind of test: Behavioral stimulant activity in rat by peroral administration; Inactive.
The subject of test [4] is Rattus norvegicus. Kind of test: Behavioral stimulant activity in rat by sc administration; Marked CNS stimulation.
For test [5], the system named is Rattus norvegicus. Kind of test: Behavioral stimulant activity in rat by sc administration; Marked CNS activity.
In test [6] the test system is Rattus norvegicus. Kind of test: Behavioral stimulant activity in rat by sc administration; Moderate CNS stimulation.

Values joined by “and” are separate entries in the source; they are usually repeats but may differ in a detail not shown here. Equal values may be shown once.

In the test on Rattus norvegicus [1], `CN(CC1CC1)[C@@H]1C(c2ccccc2)=CC2CCC1C2` (some centres not stated) yielded a Dose of 50 mg/kg. In the test listed under Rattus norvegicus [2], this compound had an ED50 of more than 30 mg/kg.

On to `CCN(C)[C@@H]1C(c2cccc(OC)c2)=CC2CCC1C2` (some centres not stated), for which the ED50 in the test filed under Rattus norvegicus [2] amounted to 10.4 mg/kg; in the test listed under Mus musculus it was 30.6 mg/kg.

`CC(C)N(C)[C@@H]1C(c2ccccc2)=CC2CCC1C2` (some centres not stated) registered an ED50 in the test filed under Rattus norvegicus [2] of more than 30 mg/kg. In addition, the Dose in the test on Rattus norvegicus [3] amounted to 25 mg/kg.

For `COc1ccc2c3c1O[C@H]1[C@@H](O)C=C[C@H]4[C@@H](C2)N(C)CC[C@@]341` [CODEINE], the median effective dose (ED50) amounted to 5.7 mg/kg in the test listed under Rattus norvegicus [2] and 10.3 mg/kg in the test filed under Mus musculus. Further, the Dose with Rattus norvegicus [3] stood at 50 mg/kg.

Take `CCN[C@@H]1C(c2ccccc2)=CC2CCC1C2` (some centres not stated): the Dose in the test with Rattus norvegicus [1] stood at 25 mg/kg; in the test with Rattus norvegicus [4], 50 mg/kg. Further, the ED50 in the test filed under Rattus norvegicus [2] stood at 3.1 mg/kg; in the test listed under Mus musculus, 15.6 mg/kg.

In the test with Rattus norvegicus [1], `CCCN[C@@H]1C(c2ccccc2)=CC2CCC1C2` (some centres not stated) gave a Dose of 25 mg/kg. The compound further displayed a 50% effective dose (ED50) in the test listed under Rattus norvegicus [2] of more than 30 mg/kg.

With `N[C@@H]1C(c2ccccc2)=CC2CCC1C2` (some centres not stated), the Dose with Rattus norvegicus [5] and with Rattus norvegicus [3] was 25 mg/kg in each case. In addition, the ED50 in the test listed under Rattus norvegicus [2] was more than 10 mg/kg; in the test listed under Mus musculus it was 8.3 mg/kg.

As to `CN[C@@H]1C(c2ccccc2)=CC2CCC1C2` (some centres not stated), the median effective dose (ED50) in the test filed under Rattus norvegicus [2] was 13.4 mg/kg; in the test listed under Mus musculus, 4 mg/kg.

In turn, `CCCN(C)[C@@H]1C(c2ccccc2)=CC2CCC1C2` (some centres not stated) gave an ED50 in the test filed under Rattus norvegicus [2] of more than 30 mg/kg. Also, in the test on Rattus norvegicus [3], the Dose is 25 mg/kg.

The compound `C=CCN(C)[C@@H]1C(c2ccccc2)=CC2CCC1C2` (some centres not stated) displayed a median effective dose (ED50) in the test filed under Rattus norvegicus [2] of more than 30 mg/kg. In the test with Rattus norvegicus [3], the Dose stood at 25 mg/kg.

`C1=C(c2ccccc2)[C@@H](NCC2CC2)C2CCC1C2` (some centres not stated): the ED50 in the test listed under Rattus norvegicus [2] is more than 30 mg/kg; in the test listed under Mus musculus, 4.1 mg/kg. For the same compound, the Dose with Rattus norvegicus [3] worked out at 25 mg/kg.

In the case of `C=CCN[C@@H]1C(c2ccccc2)=CC2CCC1C2` (some centres not stated), the ED50 in the test filed under Rattus norvegicus [2] came to 11 mg/kg; in the test filed under Mus musculus it was 13.7 mg/kg. Also, the Dose with Rattus norvegicus [6] is 50 mg/kg.

In the test filed under Rattus norvegicus [2], `C1=C(c2ccccc2)[C@@H](NCCc2ccccc2)C2CCC1C2` (some centres not stated) had an ED50 of more than 30 mg/kg. In the test on Rattus norvegicus [3], the Dose is 50 mg/kg.

For `COc1cccc(C2=CC3CCC(C3)[C@@H]2N(C)C)c1` (some centres not stated), the ED50 amounted to 7.8 mg/kg in the test filed under Rattus norvegicus [2] and 34.4 mg/kg in the test filed under Mus musculus. The Dose in the test with Rattus norvegicus [4] came out at 50 mg/kg.

Take `COCCN[C@@H]1C(c2ccccc2)=CC2CCC1C2` (some centres not stated): in the test filed under Mus musculus, the 50% effect level (ED50) was put at a dose of 27.7 mg/kg.

For `CCN(C)[C@@H]1C(c2cccc(O)c2)=CC2CCC1C2` (some centres not stated), in the test listed under Rattus norvegicus [2], the ED50 is more than 30 mg/kg. In the test with Rattus norvegicus [3], this compound gave a Dose of 25 mg/kg.

Take `CN(C)CCN[C@@H]1C(c2ccccc2)=CC2CCC1C2` (some centres not stated): the results for the ED50 in the test filed under Rattus norvegicus [2] and in the test listed under Mus musculus were 18.1 mg/kg and 31 mg/kg, respectively. The compound further gave a Dose in the test with Rattus norvegicus [3] of 50 mg/kg.

On to `CCN(CC)[C@@H]1C(c2ccccc2)=CC2CCC1C2` (some centres not stated), for which the Dose in the test with Rattus norvegicus [1] amounted to 25 mg/kg. In addition, the ED50 in the test listed under Rattus norvegicus [2] was more than 30 mg/kg; in the test listed under Mus musculus, 2.4 mg/kg.

Turning to `CN(C)[C@@H]1C(c2ccccc2)=CC2CCC1C2` (some centres not stated), the figures for the ED50 in the test filed under Rattus norvegicus [2] and in the test filed under Mus musculus were 2.9 mg/kg and 3.9 mg/kg, respectively. The compound further yielded a Dose in the test with Rattus norvegicus [4] of 50 mg/kg.

Consider `C1=C(c2ccccc2)[C@@H](NCC2CCCO2)C2CCC1C2` (some centres not stated), for which the 50% effective dose (ED50) in the test filed under Rattus norvegicus [2] and in the test listed under Mus musculus was more than 30 mg/kg throughout. The compound also displayed a Dose in the test on Rattus norvegicus [3] of 50 mg/kg.

With `C1=C(c2ccccc2)[C@@H](N2CCCC2)C2CCC1C2` (some centres not stated), the ED50 in the test listed under Rattus norvegicus [2] worked out at 15.7 mg/kg; in the test filed under Mus musculus, 19 mg/kg. Further, in the test on Rattus norvegicus [4], the Dose was 25 mg/kg and 50 mg/kg.

As for `CC(N)Cc1ccccc1` (configuration not stated) [AMPHETAMINE], the values for the Dose in the test on Rattus norvegicus [1] and with Rattus norvegicus [4] were 6.25 mg/kg and 12.5 mg/kg, respectively. Also, the ED50 is 2.1 mg/kg in the test listed under Rattus norvegicus [2] and 1.6 mg/kg in the test listed under Mus musculus.

For the compound `COCCN(C)[C@@H]1C(c2ccccc2)=CC2CCC1C2` (some centres not stated), the ED50 in the test listed under Rattus norvegicus [2] was more than 30 mg/kg. Further, the Dose in the test on Rattus norvegicus [3] was found to be 25 mg/kg.

Turning to `CC(C)N[C@@H]1C(c2ccccc2)=CC2CCC1C2` (some centres not stated), the 50% effective dose (ED50) in the test filed under Rattus norvegicus [2] was more than 30 mg/kg; in the test filed under Mus musculus, 15.4 mg/kg.

Take `CN(C)CCN(C)[C@@H]1C(c2ccccc2)=CC2CCC1C2` (some centres not stated): the ED50 in the test listed under Rattus norvegicus [2] is more than 30 mg/kg. Besides, the Dose with Rattus norvegicus [3] is 25 mg/kg.

Turning to `CCN(C)[C@@H]1C(c2ccccc2)=CC2CCC1C2` (some centres not stated), the ED50 in the test filed under Rattus norvegicus [2] was 1.4 mg/kg; in the test listed under Mus musculus, 11.8 mg/kg. This compound registered a Dose in the test on Rattus norvegicus [4] of 25 mg/kg.

One may read the ED50 as the dose at which the effect has come halfway, by size or by number of responders. Read a low ED50 as greater potency.

The values are drawn from ChEMBL document CHEMBL1122310, “Synthesis of exo-3-phenylbicyclo[3.2.1]oct-3-en-2-amine and related compounds as potential analgesics” (1983).
